We go through six compounds from ChEMBL document CHEMBL1135783, “Selective agonists at group II metabotropic glutamate receptors: synthesis, stereochemistry, and molecular pharmacology of (S)- and (R)-2-amino-4-(4-hydroxy[1,2,5]thiadiazol-3-yl)butyric acid” (J Med Chem, 2002).

Experiment [1] deals with Metabotropic glutamate receptor 5 (Rattus norvegicus, UniProt P31424). The experiment in a line: Compound was evaluated for the inhibitory activity against cloned Metabotropic glutamate receptor 5. Summed up:
(§1)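 CHO cell lines stably expressing mGluR1α, mGluR2, mGluR4a or mGluR5a, grown at 37 °C in 5% CO2 in DMEM with reduced (S)-glutamine ([…]) and 10% dialyzed fetal calf serum. Cells were seeded 2 days before assay: 1.8 × 10^6 cells/well for inositol phosphate (PI hydrolysis) or 1.0 × 10^6 for cAMP formation. Antagonist activity was tested at 1 mM unless stated otherwise.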

In experiment [2] the target is Metabotropic glutamate receptor 4 (Rattus norvegicus, UniProt P31423). The experiment in a line: Compound was evaluated for the inhibitory activity against cloned Metabotropic glutamate receptor 4. The method in brief:
as §1

For experiment [3], the target named is Metabotropic glutamate receptor 1 (Rattus norvegicus, UniProt P23385). Kind of experiment: Compound was evaluated for the inhibitory activity against cloned Metabotropic glutamate receptor 1. The method in brief:
as §1

Experiment [4] deals with Metabotropic glutamate receptor 2 (Rattus norvegicus, UniProt P31421). The experiment in a line: Compound was evaluated for the inhibitory activity against cloned Metabotropic glutamate receptor 2. The method in brief: as §1

Bounds are passed on as bounds.

As usually defined, the EC50 is the midpoint of the concentration-response curve. Low readings indicate greater potency, high ones weaker potency.

Chain of Metabotropic glutamate receptor 5 (P31424 whole entry): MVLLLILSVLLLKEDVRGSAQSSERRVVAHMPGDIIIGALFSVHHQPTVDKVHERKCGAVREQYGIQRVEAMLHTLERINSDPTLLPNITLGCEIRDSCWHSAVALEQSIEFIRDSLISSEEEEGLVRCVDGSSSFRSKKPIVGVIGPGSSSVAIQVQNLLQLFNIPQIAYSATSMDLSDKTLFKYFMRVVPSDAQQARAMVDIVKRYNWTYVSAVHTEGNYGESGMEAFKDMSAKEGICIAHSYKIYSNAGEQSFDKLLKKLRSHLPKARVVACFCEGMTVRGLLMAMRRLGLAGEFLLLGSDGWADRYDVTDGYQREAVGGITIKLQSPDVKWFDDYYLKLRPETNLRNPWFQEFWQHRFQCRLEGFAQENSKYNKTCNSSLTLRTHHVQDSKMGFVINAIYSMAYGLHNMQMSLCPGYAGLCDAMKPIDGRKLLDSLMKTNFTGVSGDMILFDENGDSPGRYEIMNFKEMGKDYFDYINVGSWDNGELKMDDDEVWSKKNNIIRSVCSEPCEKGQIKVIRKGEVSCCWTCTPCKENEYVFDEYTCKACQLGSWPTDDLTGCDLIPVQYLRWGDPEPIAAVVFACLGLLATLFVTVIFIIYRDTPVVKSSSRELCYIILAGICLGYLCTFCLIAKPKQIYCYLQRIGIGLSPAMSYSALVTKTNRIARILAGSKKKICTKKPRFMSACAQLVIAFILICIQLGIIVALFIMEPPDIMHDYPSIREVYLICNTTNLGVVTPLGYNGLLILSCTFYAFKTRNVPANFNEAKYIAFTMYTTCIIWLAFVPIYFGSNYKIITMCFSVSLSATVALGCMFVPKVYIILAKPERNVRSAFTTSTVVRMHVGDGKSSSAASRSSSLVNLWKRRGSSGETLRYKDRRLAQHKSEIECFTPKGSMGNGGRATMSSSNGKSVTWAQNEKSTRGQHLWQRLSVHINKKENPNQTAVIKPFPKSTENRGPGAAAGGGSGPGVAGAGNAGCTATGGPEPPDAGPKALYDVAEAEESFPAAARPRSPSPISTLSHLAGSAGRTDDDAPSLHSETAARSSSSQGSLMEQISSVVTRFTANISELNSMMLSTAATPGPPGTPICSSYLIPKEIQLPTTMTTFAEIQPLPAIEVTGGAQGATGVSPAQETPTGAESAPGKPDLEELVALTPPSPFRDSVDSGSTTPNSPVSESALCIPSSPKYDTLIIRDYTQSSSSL
Chain of Metabotropic glutamate receptor 4 (P31423 whole entry): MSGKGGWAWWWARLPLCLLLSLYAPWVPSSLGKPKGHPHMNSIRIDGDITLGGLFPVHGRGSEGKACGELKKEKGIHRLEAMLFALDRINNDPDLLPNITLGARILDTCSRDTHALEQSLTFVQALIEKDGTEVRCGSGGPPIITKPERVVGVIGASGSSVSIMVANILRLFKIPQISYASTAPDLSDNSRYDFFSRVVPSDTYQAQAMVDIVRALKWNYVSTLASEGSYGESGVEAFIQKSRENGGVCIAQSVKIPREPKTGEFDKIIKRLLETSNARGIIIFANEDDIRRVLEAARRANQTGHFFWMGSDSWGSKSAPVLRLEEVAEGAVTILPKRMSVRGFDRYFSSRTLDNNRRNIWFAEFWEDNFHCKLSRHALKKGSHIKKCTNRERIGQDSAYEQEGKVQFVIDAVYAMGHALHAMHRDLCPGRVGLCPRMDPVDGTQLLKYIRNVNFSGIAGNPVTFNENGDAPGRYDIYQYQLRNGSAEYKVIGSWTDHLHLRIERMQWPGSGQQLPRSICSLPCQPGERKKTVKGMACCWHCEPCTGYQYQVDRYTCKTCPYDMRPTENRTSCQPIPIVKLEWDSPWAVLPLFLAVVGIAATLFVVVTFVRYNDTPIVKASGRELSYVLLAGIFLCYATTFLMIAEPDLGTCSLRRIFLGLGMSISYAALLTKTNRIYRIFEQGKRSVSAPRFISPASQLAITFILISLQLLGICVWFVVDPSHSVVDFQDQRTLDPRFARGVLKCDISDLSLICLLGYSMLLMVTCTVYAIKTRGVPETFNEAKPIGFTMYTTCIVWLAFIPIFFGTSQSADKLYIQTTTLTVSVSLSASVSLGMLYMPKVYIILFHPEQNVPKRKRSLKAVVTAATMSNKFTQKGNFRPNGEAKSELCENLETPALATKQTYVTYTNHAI
Chain of Metabotropic glutamate receptor 1 (P23385 whole entry): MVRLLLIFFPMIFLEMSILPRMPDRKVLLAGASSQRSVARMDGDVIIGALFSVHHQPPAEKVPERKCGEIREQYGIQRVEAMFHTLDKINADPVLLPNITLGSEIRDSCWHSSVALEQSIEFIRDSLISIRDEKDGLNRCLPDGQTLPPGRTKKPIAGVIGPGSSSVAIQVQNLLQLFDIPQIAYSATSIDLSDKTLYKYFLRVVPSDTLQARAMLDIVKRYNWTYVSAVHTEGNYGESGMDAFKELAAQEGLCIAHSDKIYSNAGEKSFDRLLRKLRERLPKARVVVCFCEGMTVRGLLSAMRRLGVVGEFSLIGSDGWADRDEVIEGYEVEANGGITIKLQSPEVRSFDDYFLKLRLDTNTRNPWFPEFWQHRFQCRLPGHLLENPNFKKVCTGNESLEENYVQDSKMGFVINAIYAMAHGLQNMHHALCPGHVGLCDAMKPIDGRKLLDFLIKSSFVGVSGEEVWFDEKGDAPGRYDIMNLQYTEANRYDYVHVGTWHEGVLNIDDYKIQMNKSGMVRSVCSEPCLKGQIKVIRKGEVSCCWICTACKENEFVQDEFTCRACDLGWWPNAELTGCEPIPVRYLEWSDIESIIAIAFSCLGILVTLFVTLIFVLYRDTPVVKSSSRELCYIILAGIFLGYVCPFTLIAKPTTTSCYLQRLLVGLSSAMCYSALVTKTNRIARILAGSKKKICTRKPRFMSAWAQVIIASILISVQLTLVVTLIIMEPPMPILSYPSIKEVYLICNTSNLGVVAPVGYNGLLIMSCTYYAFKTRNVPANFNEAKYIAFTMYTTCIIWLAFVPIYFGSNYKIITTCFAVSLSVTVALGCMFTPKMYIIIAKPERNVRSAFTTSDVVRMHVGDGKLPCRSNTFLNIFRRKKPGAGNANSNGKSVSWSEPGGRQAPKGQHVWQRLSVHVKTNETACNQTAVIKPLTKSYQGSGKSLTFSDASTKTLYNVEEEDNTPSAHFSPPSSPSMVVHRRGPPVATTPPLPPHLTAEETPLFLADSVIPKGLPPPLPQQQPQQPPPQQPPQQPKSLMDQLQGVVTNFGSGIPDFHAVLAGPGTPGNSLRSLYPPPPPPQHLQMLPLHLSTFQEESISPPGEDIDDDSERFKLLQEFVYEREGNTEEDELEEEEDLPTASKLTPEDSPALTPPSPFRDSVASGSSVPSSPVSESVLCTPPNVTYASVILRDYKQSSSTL
Chain of Metabotropic glutamate receptor 2 (P31421 whole entry): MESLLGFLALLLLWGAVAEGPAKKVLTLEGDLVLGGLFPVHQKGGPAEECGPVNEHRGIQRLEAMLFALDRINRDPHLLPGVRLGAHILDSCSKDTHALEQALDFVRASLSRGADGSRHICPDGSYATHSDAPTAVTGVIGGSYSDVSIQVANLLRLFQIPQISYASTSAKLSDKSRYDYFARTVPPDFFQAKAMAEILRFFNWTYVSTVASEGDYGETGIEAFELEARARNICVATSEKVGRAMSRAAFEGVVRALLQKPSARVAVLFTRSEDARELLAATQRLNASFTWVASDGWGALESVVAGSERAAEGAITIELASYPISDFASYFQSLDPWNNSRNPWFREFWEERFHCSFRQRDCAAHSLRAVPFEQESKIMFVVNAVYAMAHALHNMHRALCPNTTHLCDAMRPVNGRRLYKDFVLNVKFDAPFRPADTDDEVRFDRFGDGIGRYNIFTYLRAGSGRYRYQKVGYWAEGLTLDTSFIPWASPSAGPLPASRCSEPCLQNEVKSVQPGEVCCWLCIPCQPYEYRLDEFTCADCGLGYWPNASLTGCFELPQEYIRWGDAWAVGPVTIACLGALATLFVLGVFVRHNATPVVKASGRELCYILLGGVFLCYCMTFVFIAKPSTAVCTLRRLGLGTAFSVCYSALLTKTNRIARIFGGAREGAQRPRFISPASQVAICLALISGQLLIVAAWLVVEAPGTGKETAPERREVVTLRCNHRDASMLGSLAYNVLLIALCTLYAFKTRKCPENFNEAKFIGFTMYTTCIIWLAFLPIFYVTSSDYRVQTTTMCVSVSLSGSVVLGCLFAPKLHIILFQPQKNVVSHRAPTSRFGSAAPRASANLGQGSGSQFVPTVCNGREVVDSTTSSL

For the compound `N[C@@H](CCc1nsnc1O)C(=O)O`, the EC50 in experiment [1] was 190 µM; in experiment [2], greater than 1000 µM; in experiment [3], greater than 1000 µM.
Regarding `N[C@H](CCc1nsnc1O)C(=O)O`, the EC50 in experiment [1], in experiment [2] and in experiment [3] was greater than 1000 µM in each case.
For `N[C@H](Cc1cc(=O)[nH]o1)C(=O)O`, the EC50 in experiment [4], in experiment [1], in experiment [2] and in experiment [3] was greater than 1000 µM in each case.
Take `N[C@@H](Cc1cc(=O)[nH]o1)C(=O)O`: the EC50 is greater than 1000 µM in experiment [4], 490 µM in experiment [1], greater than 1000 µM in experiment [2] and 250 µM in experiment [3].
Turning to `N[C@@H](CCCC(=O)O)C(=O)O` [(S)-2-AMINOADIPIC ACID], in experiment [1], the EC50 was greater than 1000 µM.
Regarding `N[C@@H](CCC(=O)O)C(=O)O` [GLUTAMIC ACID], in experiment [2], the EC50 was 12 µM.
